TDP2 absorb – human TDP2 enzyme inhibitors, primary screen, biochemical, epi absorbance, recombinant enzyme. AID 720702, 2013. T5PNP hydrolysis, p-nitrophenol absorbance 415 nm. inhibition, % at 12.8 µM. Tyrosyl-DNA phosphodiesterase 2 (Homo sapiens), O95551. actives 0.34% (n = 370,000);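 active = inhibition above the mean of all tested compounds plus 3 SD, set per campaign, cut at about 25% in these data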;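 also: 0% = DMSO with enzyme and 100% = buffer with substrate but no TDP2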
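Evaluation: % inhibition relative to enzyme-containing and enzyme-free wells. Material: recombinant human TDP2. Benchmarks: enzyme-free and DMSO wells. Timing: enzyme reaction with compound for 2 h at 37 °C. Compound dosing: 12.8 µM only. Measured by: p-Nitrophenol epi absorbance. Reagent: T5PNP substrate at 5 mM, a TopII-DNA adduct mimic. Replication: single well per compound.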
core dimer inh – inhibitors of HCV core protein dimerization, primary screen, biochemical, TR-FRET, high-throughput | TR-FRET GST/Flag-core106 dimerization, 1536-well | inhibition, % at 5 µM | actives 0.33% (n = 300,000);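 active = inhibition above the mean of all tested compounds plus 3 SD, set per screening campaign, cut at about 45% in these data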
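System – GST-tagged and Flag-tagged HCV core protein residues 1-106 · Repeats – one well for each compound · Technique – TR-FRET 671 and 617 nm emission · Doses – one concentration, 5 µM, in 0.5% DMSO · Times – 4 h, 22.5 °C incubation · Also added – Eu donor and XL665 acceptor anti-tag antibodies · Measure – percent inhibition of core106 dimerization signal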
UHRF1 binding – UHRF1 methylated DNA binding inhibitors, primary screen, counter-screen for MBD2 inhibitor project, biochemical, TR-FRET, human UHRF1, single concentration | E3 ubiquitin-protein ligase UHRF1 (Homo sapiens), Q96T88 | actives 0.75% (n = 370,000) | UHRF1 binding to methylated oligo | AID 687016, 2013 | inhibition, % at 4.4 µM; in the data active = inhibition above about 21%;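 also: UHRF1 SRA domain binding a hemimethylated CpG hairpin DNA probe; 0% = median of test compound wells and 100% = reference inhibitor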
MBD2 DNA inh – inhibitors of MBD2 binding to methylated DNA, primary screen, biochemical, TR-FRET, DNA-binding domain, human; Methyl-CpG-binding domain protein 2 (Homo sapiens), Q9UBB5; MBD2 binding to methylated oligonucleotide; inhibition, % at 4.4 µM; actives 0.31% (n = 370,000); AID 686964, 2013; in the data active = inhibition above about 13%
Target sequence (Q9UBB5 whole entry, looked up, the tested form may be a part): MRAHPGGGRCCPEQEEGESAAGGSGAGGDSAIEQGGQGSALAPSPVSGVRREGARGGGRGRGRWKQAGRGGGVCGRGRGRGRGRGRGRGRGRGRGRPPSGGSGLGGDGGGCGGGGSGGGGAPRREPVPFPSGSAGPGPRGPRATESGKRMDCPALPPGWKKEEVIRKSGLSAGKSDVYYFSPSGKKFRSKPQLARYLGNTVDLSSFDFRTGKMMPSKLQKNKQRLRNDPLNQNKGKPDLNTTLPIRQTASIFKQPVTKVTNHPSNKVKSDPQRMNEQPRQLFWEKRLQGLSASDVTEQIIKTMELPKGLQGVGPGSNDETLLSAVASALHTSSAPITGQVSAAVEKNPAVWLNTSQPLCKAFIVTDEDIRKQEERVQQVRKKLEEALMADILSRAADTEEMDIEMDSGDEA
LEDGF integ inh – blockers of LEDGF/p75-dependent integrase strand transfer – biochemical, TR-FRET, high throughput, primary screen. HIV-1 integrase (with human LEDGF/p75). TR-FRET IN-LEDGF/p75 DNA integration, Eu/Cy5. inhibition, % at 3.7 µM. actives 0.64% (n = 370,000). AID 743269, 2014;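 active = inhibition above the screen-wide mean plus 3 SD, cut at about 13% in these data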;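 also: signal is the Cy5 over europium emission ratio at 671 and 618 nm; 0% = plate median of compound wells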
Active calls of the source: *; · = not tested or not shown. The list is not random: actives were taken first. Their share in the collection is about 1.8%.

SMILES | TDP2 absorb | core dimer inh | UHRF1 binding | MBD2 DNA inh | LEDGF integ inh
N#Cc1cn(CC(=O)NCC2CCCO2)c2ccccc12 (configuration not stated) | 10 | -4 | 23* | 3 | -2
Cc1cc(C)c2oc(C(=O)Nc3ccc(S(=O)(=O)Nc4nccs4)cc3)cc(=O)c2c1 | 5 | 7 | 0 | -4 | 1
COC(=O)C1CN(Cc2ccccc2)CCS(=O)(=O)N1Cc1ccc(Cl)cc1 (configuration not stated) | 1 | · | 0 | 0 | -2
COC(=O)CCC(=O)OC1(C)C(=O)C=C2C=C(C3CC3)N(c3ccc(CO)cc3)C=C2C1=O (configuration not stated) | · | 69* | · | · | ·
O=C(O)c1cc(-c2ccco2)nc2ccccc12 | 1 | -4 | 18 | 3 | 7
CCC(=O)c1ccc(OCc2cn(CC(=O)c3ccc(O)cc3)nn2)cc1 | 1 | · | 22* | 8 | 7
O=C(Nc1ccc(NC(=S)NC(=O)C(c2ccccc2)c2ccccc2)cc1)c1ccccc1 | 9 | 57* | -2 | 1 | -2
COc1ccc(OC)c(S(=O)(=O)N2CCCCC2C(=O)N2CCN(c3ccccc3F)CC2)c1 (configuration not stated) | 0 | · | -1 | 2 | -1
COc1ccc(S[C@]2(C(=O)N(C)C)CC(=O)N(S(=O)(=O)c3ccc(F)cc3)[C@@H]2c2ccc(OC)cc2)cc1 | -2 | · | -1 | 0 | -2
O=C(O)C1Nc2c(O)cc(Cl)c([N+](=O)[O-])c2C2C=CCC12 (configuration not stated) | 17 | -4 | 93* | 63* | 72*
C=C(C)C(=O)N1CC2(CC(c3cccc(NC(=O)/C=C\C=C/C)c3)=NO2)C[C@H]1C(N)=O (some centres not stated) | -4 | 56* | 4 | 2 | 2
Cc1ccc(N(C)S(=O)(=O)c2ccc(-c3cnc(C4CC4)o3)cc2)cc1 | 10 | 4 | 23* | 5 | 1
Cc1ccc(NC(=O)[C@H](Cc2ccccc2)NC(=O)[C@@H]2Cc3ccccc3CN2)c(C)c1 | 4 | -3 | 27* | 13 | 2
COc1ccc(CCn2c(O)cc3nn(-c4nc5ccccc5s4)c(=O)c-3c2C)cc1 | -1 | 60* | 2 | 6 | 3
COc1ccc2sc3cccc(NCCN(C)C)c3c(=O)c2c1 | 1 | · | -11 | 10 | -5
CCc1ccc(CNC(=O)c2nn(C)c3c2CS(=O)(=O)c2ccccc2-3)cc1 | -3 | 6 | 1 | -8 | -6
CN1Cc2nnn(CC3CCCCC3)c2-c2ccccc2S1(=O)=O | -9 | · | 2 | 1 | 4
O=C(Nc1nnc(C2CC2)s1)C1Cc2ccccc2CN1C(=O)c1ccco1 (configuration not stated) | 0 | 54* | -4 | -10 | 0
C#CCNC(=O)C[C@H]1C[C@@]2(C(=O)OC)C(=C[C@H](C(C)(C)C)O[C@@H]2C)N(Cc2ccco2)C1=O | -1 | · | 0 | 5 | -2
CCc1cccc2c1NC(=O)[C@]21[C@@H]2C(=O)N(Cc3ccccc3)C(=O)[C@@H]2[C@@H]2CCCN21 | -2 | 55* | 1 | -2 | 1
O=C(O)c1ccc(NS(=O)(=O)c2ccc(NC(=O)c3ccccc3Cl)cc2)cc1 | 8 | -1 | -1 | 5 | -6
Cc1ccccc1NC(=O)N(C)[C@H]1C[C@H]2c3[nH]c4c(-c5ccccc5)cccc4c3CCN2C[C@H]1[C@H](C)O | 2 | · | -2 | -5 | -2
COc1ccc(C(=O)c2ccc3oc(-c4ccc(OC)cc4)c(C#CCCO)c3c2)cc1 | 4 | -7 | -2 | -5 | 0
O=C1N[C@@H](Cc2cn(S(=O)(=O)c3c(F)c(F)c(F)c(F)c3F)c3ccccc23)C(=O)N[C@H]1Cc1ccccc1 | · | 49* | · | · | ·
Clc1cccc(OCCn2cncn2)c1Cl | -2 | 1 | -1 | 0 | -1
SMILES | TDP2 absorb | core dimer inh | UHRF1 binding | MBD2 DNA inh | LEDGF integ inh
O=[N+]([O-])c1ccc(-c2cnc(SC(c3ccccc3)c3ccccc3)[nH]2)cc1 | 5 | -2 | 45* | 3 | 2
CCC(C(=O)Nc1ccccc1N1CCCC1)c1ccccc1F (configuration not stated) | 2 | · | 0 | -4 | -1
Cc1ccc(NS(=O)(=O)c2ccc(NC(=O)c3ccc(-c4ccccc4)cc3)cc2)c(C)c1 | 3 | 46* | -3 | 2 | -1
N#Cc1c(-c2ccco2)ccn(Cc2cccc(F)c2)c1=O | -9 | 3 | 23* | 8 | 5
Cc1cc(/C=N/N2CCN(C)CC2)c(C)n1-c1ccc(Cl)cc1 | 5 | -3 | 30* | 3 | 1
O=C(Cn1c2ccccc2c(=O)c2ccccc21)N/N=C/c1ccc(N2CCCC2)c([N+](=O)[O-])c1 | 6 | 51* | -3 | 1 | -2
C=CCn1c(N)c(C(=O)OC(C)(C)C)c2nc3ccccc3nc21 | 7 | · | -10 | -6 | 0
CCOC(=O)Cc1csc(-n2sc3ccccc3c2=O)n1 | -7 | 59* | 3 | -5 | 2
Nn1c(SCC(=O)Nc2cccc3ccccc23)nnc1-c1n[nH]c2c1CCC2 | 2 | · | -2 | 1 | 7
COC(=O)[C@]1(CNC(=O)C(C)(C)C)CC(=O)N(Cc2ccc(Cl)cc2)[C@@H]1c1ccc(OC)cc1 | -5 | · | 45* | -1 | 5
COc1ccc2c(c1)CNC2CS(=O)(=O)NCc1ccc(F)cc1 (configuration not stated) | 1 | · | -2 | -4 | -2
CCOC(=O)Cc1nc(N2CCN(C(=O)C3CCCO3)CC2)c2c(C)c(C(=O)OCC)sc2n1 (configuration not stated) | 4 | · | 0 | -3 | 1
CC(C)Oc1ccc2ccccc2c1CNC[C@H]1O[C@@H](n2cnc(C(N)=O)n2)[C@H](O)[C@@H]1O | 0 | · | 44* | 6 | 3
COc1ccc2[nH]c3c(c2c1)CCN[C@]31C(=O)N(C)c2ccc(Br)cc21 | 4 | · | -2 | 1 | 2
COC(=O)CC[C@@H](/C=C/C(=O)OC(C)(C)C)Sc1ccc(C(C)(C)C)cc1 | 7 | · | -2 | 0 | -2
CC(=O)N1CCN(c2ccc(NCc3ccccc3)cc2)CC1 | 11 | -12 | -1 | -5 | 12
CC(C)[C@H](NS(=O)(=O)c1ccc(F)cc1F)C(=O)N1CCC[C@H]1C(=O)NCCc1ccccc1Cl | 6 | · | -1 | 2 | -5
COc1ccc(CNS(=O)(=O)/C=C/c2ccccc2CNC(=O)OC(C)(C)C)cc1 | 1 | · | -2 | -1 | 2
COc1ccc(S(=O)(=O)n2cccc2)cc1 | -5 | 1 | 23* | -1 | -5
Cc1cccc(N2CC(C(=O)Nc3nnc(SCC(=O)Nc4nccs4)s3)CC2=O)c1 (configuration not stated) | 1 | 50* | 2 | 3 | 2
CCC(C)COC(c1ccccc1)(c1ccccc1)C(Oc1nc(C)cc(C)n1)C(=O)O (configuration not stated) | 4 | 8 | 41* | 1 | 0
CC(C)C[C@@H](CNCC(=O)[C@H](Cc1c[nH]c2ccccc12)NC(=O)c1[nH]cnc1C(=O)N[C@@H](C)CN)NC(=O)c1nc[nH]c1C(=O)N[C@@H](Cc1ccccc1)C(=O)O | 16 | · | 21* | 12 | -1
